C8 TRAIL sens: viability loss with TRAIL in NB7+C8 cells, primary screen, TRAIL sensitizer project, cell-based, ATPlite luminescence; inhibition (viability loss, TRAIL sensitization), % at 10 µM; 1% of 360,000 active;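 active means compounds causing at least 50% loss of cell viability in the single-dose screen, relative to plate controls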
PPC-1+TRAIL kill: compounds killing PPC-1 cancer cells with TRAIL present, primary screen, TRAIL potentiator project, ATPLite luminescence, uHTS; PPC-1 cells + TRAIL, ATPLite viability luminescence; cell killing (% activity), % at 4 µM or 5 µM; 0.41% of 220,000 active;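 active means cell killing above 50% in the first pass at 4 µM, then a duplicate retest at 5 µM averaging 50% or more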;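 further: plate controls were cells with TRAIL plus DMSO for no effect and medium-only wells lacking cells for full effect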
FLuc stim CS: FLuc activators, initial screening, artefact control for FLuc-dependent activation tests, biochemical, ATPlite luminescence; Luciferin 4-monooxygenase (Photinus pyralis), P08659; ATPlite luciferase biochemical, 10 min; 0 = ATP-free wells, 1 = DMSO control; activation factor at 10 µM; 200,000 tested, under 10 active; AID 1027, 2008;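 active means luciferase activation factor, scaled between plate controls, of at least 2 with compound at 10 µM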
Target sequence (P08659 whole entry, looked up): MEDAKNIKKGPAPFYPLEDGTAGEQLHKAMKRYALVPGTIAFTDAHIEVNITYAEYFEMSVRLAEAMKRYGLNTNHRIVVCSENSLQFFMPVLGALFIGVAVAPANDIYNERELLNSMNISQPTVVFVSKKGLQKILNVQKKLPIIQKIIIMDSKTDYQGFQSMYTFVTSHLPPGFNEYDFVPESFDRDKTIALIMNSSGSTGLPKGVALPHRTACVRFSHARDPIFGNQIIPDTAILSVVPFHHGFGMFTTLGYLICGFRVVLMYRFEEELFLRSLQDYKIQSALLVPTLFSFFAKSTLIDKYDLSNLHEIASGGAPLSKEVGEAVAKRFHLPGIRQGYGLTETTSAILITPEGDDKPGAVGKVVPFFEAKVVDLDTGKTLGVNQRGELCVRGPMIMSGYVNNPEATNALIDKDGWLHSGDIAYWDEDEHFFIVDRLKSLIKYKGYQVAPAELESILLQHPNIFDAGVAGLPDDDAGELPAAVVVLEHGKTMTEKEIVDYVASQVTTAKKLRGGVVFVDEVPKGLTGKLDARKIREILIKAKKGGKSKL
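assay system = Luciferase/luciferin detection reagent, cell-free biochemical luciferase assay | also added = ATP substrate | times = 10 min post-reagent at room temperature | measured by = luminescence from luciferase reaction | measure = luciferase activation, seen as luminescence increase over controls | benchmarks = low control with PBS replacing ATP, high control enzyme plus ATP without compound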
FLuc inh counter: firefly luciferase enzyme inhibitors, primary screen, artefact control for luciferase-based inhibitor screens, biochemical, luminescence, ATPLite; 1.5% of 200,000 active; Luciferin 4-monooxygenase (Photinus pyralis), P08659; inhibition, % at 10 µM; 10 min;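 active means inhibition above about 50% when tested at 10 µM, limit read from the data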
Platelet DG rel: inhibitors of platelet dense granule secretion, primary screen, cell-based, MLPCN, human platelets | AID 1663, 2009 | human platelet-rich plasma, SFLLRN dense granule ATP release, luminescence | 0.22% of 300,000 active | inhibition, %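 (compounds screened at 7.5 µM in platelet-rich plasma)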;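 active means mean replicate score, as percent of positive control, at or above 50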
* = called active by the depositor; nt = not tested or not shown; ! = a repeat was not active. Rows were chosen to be rich in hits. Some 1.6% of all compounds tested hit in one or more screens of this group.

SMILES	C8 TRAIL sens	PPC-1+TRAIL kill	FLuc stim CS	FLuc inh counter	Platelet DG rel
CC(C)C(C(=O)NCc1ccccc1)N1CCN(C(=O)C2CCCO2)CC1 (stereo not drawn)	1	nt	nt	nt	nt
Cc1ccc(Cl)cc1NC1=C/C(=N\S(=O)(=O)c2cccs2)c2ccccc2C1=O	92*	-7	1	-1	-2
C[C@H](NC(=O)c1[nH]cnc1C(=O)Nc1ccc(CNC(=O)OC(C)(C)C)cc1)C(=O)OCc1ccccc1	75*	-13	nt	nt	3
COc1ccc(-c2oc3c(c2C(=O)OCCO)C(OCCCO)CCC3)cc1 (stereo not drawn)	-3	nt	nt	nt	nt
CSc1nc2sc(-c3ccccc3)cc2c(=O)n1N	33	49	0.7	34	115*
COc1ccc(-c2nc(C#N)c(NC(C)c3ccccc3)o2)cc1OC (stereo not drawn)	-16	12	1	-3	70*
CC(C)Cc1nc2oc3c(Cl)ncnc3c2c2c1CCCC2	67*	3	nt	nt	6
C=CCNc1nnc(-c2ccncc2)s1	-3	0	1	-3	4
O=C(CSc1nnc(NC(=O)c2cccc(F)c2)s1)NCC1CCCO1 (stereo not drawn)	36	nt	nt	nt	-4
O=C(c1cc(-c2ccc(F)cc2)nc2ccccc12)N1CCC1	-16	nt	nt	nt	nt
CCCc1cc2c(=O)c(-c3ccc4c(c3)OCCO4)coc2cc1OS(C)(=O)=O	28	-6	0.8	16	-1
Brc1ccccc1-c1nc(-c2ccccc2)no1	nt	25	0.3	73*	16
COc1ccc(OCC(=O)N/N=C/c2ccc(N(C)C)cc2)cc1	25	5	0.4	63*	4
COc1ccc(C(C)(O)c2nc(-c3ccc(Cl)cc3)cs2)cc1 (stereo not drawn)	26	nt	nt	nt	nt
Cc1ccc(NC2=Nc3ccccc3CS2)cc1	55*	46	0.3	69*	-13
CCCc1ccc(-c2ccc(/C=C/C(=O)O)cc2)nc1	85*	56*	0.1	86*	-9
CC(=O)c1cnc2c(-c3ccc(Cl)cc3)cnn2c1C	-3	10	1	-1	nt
O=C(NNC1=NS(=O)(=O)c2ccccc21)c1ccc(Cl)cc1	47	49	0.2	84*	-2
Cc1ccc(-c2nc3ccsc3c(=O)[nH]2)cc1	42	27	0.3	75*	2
COc1ccc(/C=N/NC(=O)CNC(=O)COc2ccccc2)cc1	3	7	1	0	-2
CCn1c(C)nc2cc(C(=O)N/N=C/c3cccc(O)c3O)ccc21	52*	17	0.3	66*	1
CCN1CCN(Cc2ccc(NC(=O)c3cc(NC(=O)c4cncc(-c5ccc(C#N)cc5)c4)cc(OC)c3)cc2C(F)(F)F)CC1	94*!	0	nt	nt	0
Cc1scc(C(=O)N/N=C/c2ccc([N+](=O)[O-])o2)c1C	26	nt	nt	nt	-9
Nc1ccc2c(c1)C(=O)C(=O)c1ccccc1-2	97*	33	0.9	6	-15
Nc1nc2nccc(-c3ccc(Cl)cc3)n2n1	29	16	0.5	51*	nt
SMILES	C8 TRAIL sens	PPC-1+TRAIL kill	FLuc stim CS	FLuc inh counter	Platelet DG rel
COc1ccc(CNC(=O)C2CCN(S(=O)(=O)N3CCC(C)CC3)CC2)c(OC)c1	-3	nt	nt	nt	nt
O=c1cc(COc2ncnc3ccccc23)nc2sccn12	2	-12	nt	nt	1
Cn1cccc1/C=C1\CC(C(C)(C)C)C/C(=C\c2cccn2C)C1=O (stereo not drawn)	10	-11	1	0	9
O=C(Nc1cccnc1)c1ccc(-c2ccccc2)cc1	35	41	0.5	51*	10
Cc1noc(C)c1-c1ccc(C(=O)Nc2ccccc2)c2occc12	21	nt	nt	nt	nt
Cc1ccc2c(=O)n3c(nc2c1)C(Cc1ccc(O)cc1)NC(=O)c1cccnc1-3 (stereo not drawn)	-2	nt	nt	nt	nt
CCc1nc2c(OCc3c(C)noc3C)cccn2c1N(C=O)Cc1ccccc1	-3	nt	nt	nt	nt
Cc1ccc(S(=O)(=O)n2ccc3c(OCCOCCNCc4ccc(F)cc4)cccc32)cc1	53*	nt	nt	nt	9
Cc1ccccc1OCC(=O)OCC(=O)NC1CCCC(C)C1C (stereo not drawn)	-8	nt	nt	nt	nt
COc1ccc(-c2csc(C(C)(O)c3ccc(OC)cc3)n2)cc1 (stereo not drawn)	21	nt	nt	nt	nt
Cc1cc(C2=NNC(=NC3CC3)SC2)c(C)n1Cc1ccco1	32	-5	0	96*	nt
CSc1ccc(-c2ccco2)nn1	15	1	0.7	27	nt
COC(=O)/C=C1\OCc2ccccc21	-9	nt	nt	nt	nt
COc1ccc(-c2cc(CNc3nc(NC(C)C)nc4cc(-c5ccccc5)sc34)on2)cc1	80*	nt	nt	nt	nt
COCCn1nnnc1C(c1ccc(OC)c(OC)c1)N1CCN(c2nc3ccccc3s2)CC1 (stereo not drawn)	-13	71*	1.1	-7	4
O=C(/C=C\Nc1cccc(F)c1)c1cccs1	27	31	0.2	79*	17
CN(C(=S)NC(=O)c1ccc(Cl)cc1)C1CCCCC1	50*	nt	nt	nt	-1
Cc1sc(NC(=O)C2CCCCC2C(=O)O)c(C(N)=O)c1-c1ccc(C(C)(C)C)cc1 (stereo not drawn)	-1	10	1.1	-8	-1
CCCCC(=O)Nc1ccc(C(N)=O)cc1	-9	22	1.1	-8	1
O=C(N/N=C/c1cccc(O)c1)c1ccc2c(c1)OCCO2	89*	nt	nt	nt	-19
CC(=O)N1C(=O)C2(NCC(C)N2)c2ccccc21 (stereo not drawn)	-18	nt	nt	nt	nt
COC(=O)c1c(N)[nH]c(C(=O)c2ccccc2)c1-c1ccc(Br)cc1	-6	nt	nt	nt	nt
c1csc(-c2ccc(N3CCOCC3)nn2)c1	60*	nt	nt	nt	30
CCc1ccc(-n2nc3cc(C)c(N)cc3n2)cc1	66*	nt	nt	nt	5
COc1cc(NC(=O)c2sc3ncn(CC(=O)N4CCCCC4C)c(=O)c3c2C)cc(OC)c1OC (stereo not drawn)	6	nt	nt	nt	nt
SMILES	C8 TRAIL sens	PPC-1+TRAIL kill	FLuc stim CS	FLuc inh counter	Platelet DG rel
COc1cc(NCCCn2cnc3c(OC)ncnc32)cc(OC)c1OC	-3	nt	nt	nt	nt
COCC(C)n1c(C)cc(C(=O)COC(=O)c2cccn2C)c1C (stereo not drawn)	28	nt	nt	nt	nt
CCCCCCCN(C(=O)CCl)c1ccccc1C	88*	18	1.1	-7	-16
c1ccc(-c2cnc(-c3ccccn3)nn2)cc1	58*	nt	nt	nt	20
Fc1ccc(N2C(=S)SC(=Nc3ccccc3)C2=Nc2ccccc2)cc1	18	nt	nt	nt	nt
C/C(=C\C(=O)c1ccc(C)o1)Nc1ccc2c(c1)OCO2	10	5	0.5	52*	1
CCn1c(SCC(=O)N(C)c2c(N)n(Cc3ccccc3)c(=O)[nH]c2=O)nc2ccccc21	10	8	nt	nt	59*
